Assay [1] is filed under the species Homo sapiens. The assay is described as follows: Inhibition of Wnt/beta-catenin signaling pathway in human HCT116 whole cell lysate harboring beta-catenin mutation assessed as reduction in survivin protein expression at 5 uM after 18 hrs by Western blot analysis. The gist of the method:
(§1)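 CCRC240, HCT116 or SW480 cells were grown to 50–70% confluency and exposed 18 h to 5 μM compound in DMSO. Whole-cell lysates were blotted for c-Myc, cyclin D1 and survivin. Hypotonic cytosolic fractions, syringe-dispersed and centrifuged 120 min, were blotted for β-catenin and Axin2. β-Actin served as loading control.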

The species named for assay [2] is Homo sapiens. The assay is described as follows: Inhibition of Wnt/beta-catenin signaling pathway in human SW480 whole cell lysate harboring APC mutation assessed as reduction in survivin protein expression at 5 uM after 18 hrs by Western blot analysis. Put shortly: as §1
The species named for assay [3] is Homo sapiens. Briefly: Inhibition of Wnt/beta-catenin signaling pathway in human HCT116 cells cytosol lysate harboring beta-catenin mutation assessed as reduction in Axin2 protein expression at 5 uM after 18 hrs by Western blot analysis. The format is cell-based. Put shortly: as §1
Assay [4] is filed under the species Homo sapiens. Briefly: Inhibition of Wnt/beta-catenin signaling pathway in human HCT116 cells cytosol lysate harboring beta-catenin mutation assessed as reduction in beta-catenin protein expression at 5 uM after 18 hrs by Western blot analysis. The assay is classed as cell-based. Put shortly:
as §1

A short description of assay [5]: Antiproliferative activity against human CRC240 cells after 72 hrs by colorimetric MTS assay. The format is functional, cell-based. The gist of the method:
(§2)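 Cells plated at 5000 per well in their own media (Leibovitz's for SW948; McCoy's 5A for HT-29/HCT116; MEM for SW480; RPMI for CRC240/DLD-1) with 10% FBS. Exposed 72 h to compound, 0.001–10 μM or 0.04–10 μM, then colorimetric MTS read-out. […] CRC240 is a patient-derived xenograft line.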

Assay [6] relates to SW480. The assay is described as follows: Antiproliferative activity against human SW480 cells after 72 hrs by colorimetric MTS assay. The assay is classed as functional, cell-based. Conditions: SW480, 72 h. Put shortly:
as §2

Assay [7] is filed under the species Homo sapiens. The assay is described as follows: Inhibition of Wnt/beta-catenin signaling pathway in human CRC240 whole cell lysate assessed as reduction in survivin protein expression at 5 uM after 18 hrs by Western blot analysis. Put shortly:
as §1

Assay [8] in a line: Inhibition of Wnt3A-stimulated Wnt/beta-catenin pathway in HEK293 cells transfected with p8xTOPFlash, Renilla luciferase plasmid pRL-TK and pLKO.1 after 6 hrs by Dual topflash luciferase reporter assay. The format is cell-based. Conditions: Homo sapiens, HEK293, 6 h. The gist of the method:
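HEK293 cells stably carrying p8xTOPFlash, pRL-TK and pLKO.1 were grown overnight to confluence in MEM/10% FBS with 1 μg/ml puromycin. Wnt-3A conditioned medium (from L Wnt-3A cells) containing compound (0.04–10 μM) or DMSO was added for 6 h. Dual-luciferase was read, with the Wnt3A+DMSO signal set as 100%.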

Assay [9] deals with Frizzled-1 (Homo sapiens) (UniProt Q9UP38). The assay is described as follows: Induction of GFP-tagged Fzd1 (unknown origin) internalization expressed in human U2OS cells at 12.5 after 6 hrs by confocal microscopic method. The assay is classed as functional, cell-based. The gist of the method:
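U2OS cells stably expressing Fzd1-GFP were grown 24 h in confocal dishes and then treated 6 h at 37 °C with 12.5 μM compound, DMSO as control. Cells were fixed in 4% paraformaldehyde and imaged by confocal microscopy (488 nm excitation). Internalization was scored as intracellular green punctate vesicles.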

The species named for assay [10] is Homo sapiens. The assay is described as follows: Inhibition of Wnt/beta-catenin signaling pathway in human CRC240 cells cytosol lysate assessed as reduction in beta-catenin protein expression at 5 uM after 18 hrs by Western blot analysis. The assay is classed as cell-based. Put shortly:
as §1

Assay [11] deals with CCD-841CoN. Briefly: Stimulation of mitochondrial respiration in human CCD-841-CoN cells assessed as increase in oxygen consumption rate at 1 uM in presence of rotenone and […] antimycin A by polarographic analysis. The assay is classed as functional, cell-based. The gist of the method:
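CCD841Co cells were plated at 8000 per well and attached overnight. OCR was measured on a Seahorse XFp analyzer under basal conditions after 1 μM compound or DMSO was added. This was followed by 1 μM oligomycin, 1 μM FCCP, then 0.5 μM rotenone plus antimycin A (Mito Stress Test). Data given as mean ± SD, n = 2.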

Assay [12] is filed under the species Homo sapiens. Briefly: Inhibition of Wnt/beta-catenin signaling pathway in human SW480 cells cytosol lysate harboring APC mutation assessed as reduction in Axin2 protein expression at 5 uM after 18 hrs by Western blot analysis. The assay is classed as cell-based. Put shortly: as §1
For assay [13], the species on record is Homo sapiens. Briefly: Inhibition of Wnt/beta-catenin signaling pathway in human SW480 whole cell lysate harboring APC mutation assessed as reduction in cyclin D1 protein expression at 5 uM after 18 hrs by Western blot analysis. The gist of the method:
as §1

The species entered for assay [14] is Homo sapiens. The assay is described as follows: Inhibition of Wnt/beta-catenin signaling pathway in human CRC240 whole cell lysate assessed as reduction in cyclin D1 protein expression at 5 uM after 18 hrs by Western blot analysis. Put shortly: as §1
The species named for assay [15] is Homo sapiens. The assay is described as follows: Inhibition of Wnt/beta-catenin signaling pathway in human HCT116 whole cell lysate harboring beta-catenin mutation assessed as reduction in cyclin D1 protein expression at 5 uM after 18 hrs by Western blot analysis. Put shortly: as §1
The species named for assay [16] is Homo sapiens. Briefly: Inhibition of Wnt/beta-catenin signaling pathway in human SW480 cells cytosol lysate harboring APC mutation assessed as reduction in beta-catenin protein expression at 5 uM after 18 hrs by Western blot analysis. The format is cell-based. Put shortly:
as §1

The species entered for assay [17] is Homo sapiens. Briefly: Inhibition of Wnt/beta-catenin signaling pathway in human HCT116 whole cell lysate harboring beta-catenin mutation assessed as reduction in c-Myc protein expression at 5 uM after 18 hrs by Western blot analysis. The gist of the method: as §1
Assay [18] is filed under the species Homo sapiens. The assay is described as follows: Inhibition of Wnt/beta-catenin signaling pathway in human CRC240 whole cell lysate assessed as reduction in c-Myc protein expression at 5 uM after 18 hrs by Western blot analysis. Put shortly:
as §1

Assay [19] has as its system CCD-841CoN. Briefly: Stimulation of mitochondrial respiration in human CCD-841-CoN cells assessed as increase in oxygen consumption rate at 1 uM under basal conditions by polarographic analysis.
In assay [20] the test system is SW948. The assay is described as follows: Antiproliferative activity against human SW948 cells after 72 hrs by colorimetric MTS assay. Conditions: SW948, 72 h. The assay is classed as functional, cell-based. Put shortly: as §2
Assay [21] deals with AMP-activated protein kinase, AMPK (Homo sapiens) (UniProt P54646+O43741+P54619+Q9UGJ0+Q9Y478+Q13131+Q9UGI9). Briefly: Induction of AMPK phosphorylation in human CCD-841-CoN cells at 0.1 to 10 uM after 2 hrs by Western blot analysis. The assay is classed as cell-based. Put shortly:
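Colonic epithelial CCD841Co cells were seeded at 0.27 million per well on poly-D-lysine-coated wells and attached overnight. Medium was then switched to glucose-free DMEM with 2 mM pyruvate and 2 mM glutamine containing compound or DMSO. Whole-cell lysates were immunoblotted for phospho-Thr172 AMPK and total AMPK, with β-actin as loading control. Methods give 30 min exposure; legend gives 2 h.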

Assay [22] concerns HT-29. The assay is described as follows: Antiproliferative activity against human HT-29 cells after 72 hrs by colorimetric MTS assay. The format is functional, cell-based. Particulars: HT-29, 72 h. The gist of the method:
as §2

The species named for assay [23] is Homo sapiens. Briefly: Inhibition of Wnt/beta-catenin signaling pathway in human CRC240 cells cytosol lysate assessed as reduction in Axin2 protein expression at 5 uM after 18 hrs by Western blot analysis. The assay is classed as cell-based. Put shortly: as §1
The species named for assay [24] is Homo sapiens. Briefly: Inhibition of Wnt/beta-catenin signaling pathway in human SW480 whole cell lysate harboring APC mutation assessed as reduction in c-Myc protein expression at 5 uM after 18 hrs by Western blot analysis. Put shortly: as §1

The structures appear in SMILES notation. pIC50: −log10 of the molar value. Active and inactive are the calls of the source. The rule behind the calls is not given here.

Chain of Frizzled-1 (Homo sapiens) (Q9UP38 70-647 limits assumed): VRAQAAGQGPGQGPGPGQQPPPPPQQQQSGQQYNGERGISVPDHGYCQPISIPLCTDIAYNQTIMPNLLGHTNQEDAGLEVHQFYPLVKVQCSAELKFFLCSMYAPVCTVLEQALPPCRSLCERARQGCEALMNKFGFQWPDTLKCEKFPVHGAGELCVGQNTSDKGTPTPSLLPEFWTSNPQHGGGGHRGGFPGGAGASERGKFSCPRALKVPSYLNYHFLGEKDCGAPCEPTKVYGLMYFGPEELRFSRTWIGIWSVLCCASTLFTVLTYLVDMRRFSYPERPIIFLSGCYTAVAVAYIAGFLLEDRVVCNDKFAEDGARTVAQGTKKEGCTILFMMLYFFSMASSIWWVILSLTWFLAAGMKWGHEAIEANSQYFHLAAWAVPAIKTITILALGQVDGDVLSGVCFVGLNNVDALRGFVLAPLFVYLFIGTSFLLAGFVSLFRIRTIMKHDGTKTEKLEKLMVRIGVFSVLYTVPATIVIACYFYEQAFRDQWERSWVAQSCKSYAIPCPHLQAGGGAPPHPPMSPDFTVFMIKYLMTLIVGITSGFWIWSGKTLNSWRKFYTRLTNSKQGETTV

On to `O=C(Nc1ccc([N+](=O)[O-])cc1Cl)c1cc(Cl)ccc1O` [NICLOSAMIDE], for which the inhibition result in [1], in assay [2], in assay [3], in assay [4], in [7] and in [10] was “Active” in each case. Moreover, the inhibition result in assay [12], in [13], in assay [14], in [15], in assay [16] and in assay [17] was “Active” throughout. Besides, the inhibition entry in assay [18], in assay [23] and in assay [24] was “Active” each time. The pIC50 in [5] is 6.05; in assay [6] it was 6.01; in assay [8], 6.35; in [20] it was 6.96; in [22], 6.89. The outcome in [9], in assay [19] and in assay [21] was Active. For the same compound, the result in assay [11] was inactive.

Regarding `O=C(Nc1ccc(C(F)(F)F)cc1)c1cc(Cl)cc2nc(C(F)(F)F)[nH]c12`, the inhibition result in assay [1], in assay [2], in [3], in assay [4], in assay [7] and in [10] was “Active” in each case. The inhibition result in [12], in [13], in [14], in [15], in assay [16] and in [17] was “Active” throughout. The inhibition result in assay [18], in [23] and in [24] was “Active” throughout. In addition, the pIC50 in assay [5] was 6.49; in assay [6] it was 6.48; in [8], 6.72; in [20], 7.15; in assay [22], 6.92. Also, the result in [9], in [19] and in assay [21] was Active. In [11], the outcome was inactive.

Source of the values: ChEMBL document CHEMBL4270654, “Identification of DK419, a potent inhibitor of Wnt/β-catenin signaling and colorectal cancer growth” (Bioorg Med Chem, 2018).
